Tests used:
[1] = target: T1, C-C chemokine receptor type 4 (Homo sapiens, UniProt P51679); experiment: Inhibitory concentration against human C-C chemokine receptor type 4
T1 sequence (P51679 whole entry): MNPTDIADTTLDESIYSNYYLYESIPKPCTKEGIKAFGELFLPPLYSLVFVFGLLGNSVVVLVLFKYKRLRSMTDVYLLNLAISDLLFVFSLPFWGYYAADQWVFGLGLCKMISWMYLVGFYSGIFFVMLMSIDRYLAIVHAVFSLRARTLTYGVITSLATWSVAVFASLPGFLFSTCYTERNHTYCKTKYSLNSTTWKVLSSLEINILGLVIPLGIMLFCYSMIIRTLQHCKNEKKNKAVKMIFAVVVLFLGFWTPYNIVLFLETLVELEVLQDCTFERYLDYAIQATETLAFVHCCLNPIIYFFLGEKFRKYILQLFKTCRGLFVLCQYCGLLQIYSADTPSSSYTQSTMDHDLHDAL
Summary of the method: (§1)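 Whole-cell SPA binding: HEK293 stably expressing human CCR4, 4×10^4 cells/well on poly-L-lysine plates, cultured overnight at 37 °C. Compounds in DMSO (1%). Nonspecific defined with 100 nM unlabeled MDC. 15 min mixing, then 24 h at rt before counting.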

[2] = target: C-C chemokine receptor type 2 (Homo sapiens, UniProt P41597); experiment: Inhibitory concentration against C-C chemokine receptor type 2
C-C chemokine receptor type 2, sequence (P41597 whole entry): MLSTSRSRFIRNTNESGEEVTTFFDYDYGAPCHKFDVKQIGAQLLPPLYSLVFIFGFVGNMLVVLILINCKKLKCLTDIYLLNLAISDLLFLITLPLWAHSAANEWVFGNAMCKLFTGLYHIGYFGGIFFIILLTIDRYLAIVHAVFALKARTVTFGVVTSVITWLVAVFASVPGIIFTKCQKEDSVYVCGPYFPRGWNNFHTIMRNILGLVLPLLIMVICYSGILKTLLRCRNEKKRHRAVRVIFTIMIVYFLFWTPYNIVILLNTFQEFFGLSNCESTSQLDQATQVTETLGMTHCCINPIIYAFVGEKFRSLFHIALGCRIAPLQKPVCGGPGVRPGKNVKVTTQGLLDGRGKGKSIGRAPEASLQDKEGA

[3] = Inhibitory concentration against C-C chemokine receptor type 3; design: species or system Homo sapiens
[4] = target: C-X-C chemokine receptor type 3 (Homo sapiens) (UniProt P49682); experiment: Inhibitory concentration against CXC chemokine receptor 3
[5] = target: T1, C-C chemokine receptor type 4; experiment: Inhibitory concentration against human C-C chemokine receptor type 4; range = 3.6-6.1 uM; summary of the method: as §1

| Compound | IC50 [1] [µM] | other results |
| --- | --- | --- |
| CCN(CC)CCCC(C)Nc1ccnc(COc2cccc(Cl)c2)n1 (stereo not given) | 25 |  |
| CCN(CC)CCCC(C)Nc1ccnc(COc2cc(Cl)cc(Cl)c2)n1 (stereo not given) | 25 |  |
| CCN(CC)CCCC(C)Nc1ccnc(COc2ccc(F)cc2)c1 (stereo not given) | 18 |  |
| CCN(CC)CCCC(C)Nc1ccnc(COc2ccccc2Cl)c1 (stereo not given) | 17 |  |
| CCN(CC)CCCC(C)Nc1ccnc(COc2ccc(Cl)cc2Cl)c1 (stereo not given) | 1.2 |  |
| CCN(CC)CCCC(C)Nc1nc(COc2ccccc2)nc2ccccc12 (stereo not given) | 2 |  |
| CCN(CC)CCCC(C)Nc1nc(C(=O)Nc2ccccc2)nc2ccccc12 (stereo not given) | > 10 |  |
| CCN(CC)CCCC(C)Nc1nc(-c2ccc3ccccc3c2)nc2ccccc12 (stereo not given) | 2.5 |  |
| CCN(CC)CCCC(C)Nc1ccnc(COc2ccccc2)c1 (stereo not given) | > 30 |  |
| CCN(CC)CCCC(C)Nc1ccnc(COc2ccc(OC)cc2OC)n1 (stereo not given) | > 30 |  |
| CCN(CC)CCCC(C)Nc1nccc(OCc2ccc(Cl)cc2Cl)n1 (stereo in doubt; 10a) | 1.5 |  |
| CCN(CC)CCNc1nccc(OCc2ccc(Cl)cc2Cl)n1 | 9 |  |
| CC(C)CCCC(C)Nc1nccc(OCc2ccc(Cl)cc2Cl)n1 (stereo not given) | > 10 |  |
| CCN(CC)CCCC(C)Nc1nc(-c2ccccc2)nc2ccccc12 (stereo not given) | > 25 |  |
| CCN(CC)CCCC(C)Nc1nc(CCCc2ccccc2)nc2ccccc12 (stereo not given) | > 10 |  |
| CCN(CC)CCCC(C)Nc1ccnc(COc2ccc(Cl)c(Cl)c2)c1 (stereo not given) | 4 |  |
| CCN(CC)CCCC(C)Nc1nc(/C=C/c2ccccc2)nc2ccccc12 (stereo not given) |  | IC50 [5]: 6.1 µM |
| CCN(CC)CCCC(C)Nc1ccnc(COc2ccc(Cl)cc2)c1 (stereo not given) | 20 |  |

More lines, main results first:

| IC50 [1] [µM] | Compound | other results |
| --- | --- | --- |
| 8 | CCN(CC)CCCNc1nccc(OCc2ccc(Cl)cc2Cl)n1 |  |
| 0.27 | CCN(CC)CCCC(C)Nc1nccc(NCc2ccc(Cl)cc2Cl)n1 (stereo not given) | IC50 [2]: > 10 µM; IC50 [3]: 2 µM; IC50 [4]: > 30 µM |
| 10 | CCN(CC)CCCC(C)Nc1nc(Cc2ccccc2)nc2ccccc12 (stereo not given) |  |
| 2.4 | CCN(CC)CCCC(C)Nc1nc(CCc2ccccc2)nc2ccccc12 (stereo not given) |  |
| 2 | CN(C)CCCCCNc1nccc(OCc2ccc(Cl)cc2Cl)n1 |  |
| > 30 | CCN(CC)CCCC(C)Nc1ccnc(COc2cccc(OC)c2)n1 (stereo not given) |  |
| 2.8 | CCN(CC)CCCC(C)Nc1ccnc(OCc2ccc(Cl)cc2Cl)n1 (stereo not given) |  |
| 1.5 | CCN(CC)CCCC(C)Nc1nccc(OCc2ccc(Cl)cc2Cl)n1 (stereo in doubt; 11a) |  |
| 3 | CCN(CC)CCCCNc1nccc(OCc2ccc(Cl)cc2Cl)n1 |  |

Source: ChEMBL document CHEMBL1144361, “Identification of chemokine receptor CCR4 antagonist” (Bioorg Med Chem Lett, 2005)
